Data published in ChEMBL document CHEMBL4184090, “Discovery of novel jaspine B analogues as autophagy inducer” (Bioorg Med Chem Lett, 2018).
Activity calls are given as the source filed them. The rule behind the calls is not given here.

How the values were obtained:
A549 = assay: Antiproliferative activity against human A549 cells after 72 hrs by MTT assay; assay type: functional, cell-based; conditions: A549, 72 h
Outline: (§1)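 MTT proliferation assay; cells exposed to compounds for 72 h. IC50 is the concentration inhibiting tumor cell proliferation by 50%. Means ± SDs of three independent experiments. 5-Fluorouracil used as positive control.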

B16-F10 = assay: Antiproliferative activity against mouse B16/F10 cells after 72 hrs by MTT assay; assay type: functional, cell-based; conditions: B16-F10, 72 h; outline: as §1
MCF7 = assay: Antiproliferative activity against human MCF7 cells after 72 hrs by MTT assay; assay type: functional, cell-based; conditions: MCF7, 72 h; outline: as §1
PC-3 [1] = assay: Antiproliferative activity against human PC3 cells after 72 hrs by MTT assay; assay type: functional, cell-based; conditions: PC-3, 72 h; outline: as §1
PC-3 [2] = assay: Induction of autophagy in human PC3 cells assessed as increase in beclin-1 expression level by Western blot analysis; assay type: functional, cell-based
Outline: (§2)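 Western blot of PC-3 lysates for beclin-1, LC3B-I, LC3B-II and P62 after treatment at increasing concentrations.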

PC-3 [3] = assay: Induction of apoptosis in human PC3 cells assessed as necrotic cells at 2 uM after 48 hrs by Annexin V-FITC/propidium iodide staining-based flow cytometric analysis (reference value: 0.1%); assay type: functional
PC-3 [4] = assay: Induction of apoptosis in human PC3 cells assessed as viable cells at 3 uM after 48 hrs by Annexin V-FITC/propidium iodide staining-based flow cytometric analysis (reference value: 78.2%); assay type: functional; conditions: PC-3, 48 h, read-out: Activity
PC-3 [5] = assay: Induction of apoptosis in human PC3 cells assessed as necrotic cells at 4 uM after 48 hrs by Annexin V-FITC/propidium iodide staining-based flow cytometric analysis (reference value: 0.1%); assay type: functional
PC-3 [6] = assay: Induction of apoptosis in human PC3 cells assessed as viable cells at 4 uM after 48 hrs by Annexin V-FITC/propidium iodide staining-based flow cytometric analysis (reference value: 78.2%); assay type: functional; conditions: PC-3, 48 h, read-out: Activity
PC-3 [7] = assay: Induction of apoptosis in human PC3 cells assessed as necrotic cells at 3 uM after 48 hrs by Annexin V-FITC/propidium iodide staining-based flow cytometric analysis (reference value: 0.1%); assay type: functional
PC-3 [8] = assay: Induction of apoptosis in human PC3 cells assessed as early apoptotic cells at 2 uM after 48 hrs by Annexin V-FITC/propidium iodide staining-based flow cytometric analysis (reference value: 12.4%); assay type: functional
PC-3 [9] = assay: Induction of autophagy in human PC3 cells assessed as increase LC3-2 accumulation at 4 uM by confocal microscopic analysis; assay type: functional, cell-based; conditions: TDE = time-dependent effect
Outline: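 LC3 immunofluorescence in PC-3 cells imaged by confocal microscopy over time up to 24 h to follow autophagosome formation.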

PC-3 [10] = assay: Induction of apoptosis in human PC3 cells assessed as early apoptotic cells at 3 uM after 48 hrs by Annexin V-FITC/propidium iodide staining-based flow cytometric analysis (reference value: 12.4%); assay type: functional
PC-3 [11] = assay: Induction of apoptosis in human PC3 cells assessed as early apoptotic cells at 1 uM after 48 hrs by Annexin V-FITC/propidium iodide staining-based flow cytometric analysis (reference value: 12.4%); assay type: functional
PC-3 [12] = assay: Induction of apoptosis in human PC3 cells assessed as late apoptotic cells at 4 uM after 48 hrs by Annexin V-FITC/propidium iodide staining-based flow cytometric analysis (reference value: 9.3%); assay type: functional
PC-3 [13] = assay: Induction of mitochondrial membrane potential loss in human PC3 cells at 1 uM after 24 hrs by JC-1 staining-based flow cytometric analysis (reference value: 50.5%); assay type: functional
PC-3 [14] = assay: Cytotoxicity against human PC3 cells assessed as reduction in cell viability at 3 uM after 48 hrs by MTT assay relative to control; assay type: functional
Outline: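 MTT viability read-out in PC-3 cells incubated with a range of concentrations for 48 h; viability expressed relative to untreated control cells.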

PC-3 [15] = assay: Induction of apoptosis in human PC3 cells assessed as late apoptotic cells at 1 uM after 48 hrs by Annexin V-FITC/propidium iodide staining-based flow cytometric analysis (reference value: 9.3%); assay type: functional
PC-3 [16] = assay: Induction of apoptosis in human PC3 cells assessed as early apoptotic cells at 4 uM after 48 hrs by Annexin V-FITC/propidium iodide staining-based flow cytometric analysis (reference value: 12.4%); assay type: functional
PC-3 [17] = assay: Induction of apoptosis in human PC3 cells assessed as late apoptotic cells at 2 uM after 48 hrs by Annexin V-FITC/propidium iodide staining-based flow cytometric analysis (reference value: 9.3%); assay type: functional
PC-3 [18] = assay: Induction of autophagy in human PC3 cells assessed as increase in LC3-2 expression level by Western blot analysis; assay type: functional, cell-based; outline: as §2
PC-3 [19] = assay: Induction of apoptosis in human PC3 cells assessed as late apoptotic cells at 3 uM after 48 hrs by Annexin V-FITC/propidium iodide staining-based flow cytometric analysis (reference value: 9.3%); assay type: functional
PC-3 [20] = assay: Induction of mitochondrial membrane potential loss in human PC3 cells at 4 uM after 24 hrs by JC-1 staining-based flow cytometric analysis (reference value: 50.5%); assay type: functional
PC-3 [21] = assay: Induction of autophagy in human PC3 cells assessed as decrease in P62 protein level at 1 uM by Western blot analysis; assay type: functional, cell-based; outline: as §2
PC-3 [22] = assay: Induction of apoptosis in human PC3 cells assessed as necrotic cells at 1 uM after 48 hrs by Annexin V-FITC/propidium iodide staining-based flow cytometric analysis (reference value: 0.1%); assay type: functional
PC-3 [23] = assay: Induction of morphological changes in human PC3 cells at 3 uM by microscopic analysis; assay type: functional, cell-based
PC-3 [24] = assay: Induction of apoptosis in human PC3 cells assessed as viable cells at 1 uM after 48 hrs by Annexin V-FITC/propidium iodide staining-based flow cytometric analysis (reference value: 78.2%); assay type: functional; conditions: PC-3, 48 h, read-out: Activity
PC-3 [25] = assay: Induction of mitochondrial membrane potential loss in human PC3 cells at 3 uM after 24 hrs by JC-1 staining-based flow cytometric analysis (reference value: 50.5%); assay type: functional
PC-3 [26] = assay: Induction of mitochondrial membrane potential loss in human PC3 cells at 2 uM after 24 hrs by JC-1 staining-based flow cytometric analysis (reference value: 50.5%); assay type: functional
PC-3 [27] = assay: Induction of apoptosis in human PC3 cells assessed as viable cells at 2 uM after 48 hrs by Annexin V-FITC/propidium iodide staining-based flow cytometric analysis (reference value: 78.2%); assay type: functional; conditions: PC-3, 48 h, read-out: Activity

In the case of CCCCCCCCNC[C@@H]1OC[C@H](N)[C@@H]1O, the IC50 (A549) is reported as > 128 µM, the IC50 (B16-F10) is reported as > 128 µM and the IC50 (MCF7) is reported as 96.6 µM. It also gave an IC50 (PC-3 [1]) of 13.8 µM.
For CCCCCCCCCCNC[C@@H]1OC[C@H](N)[C@H]1O, the IC50 (A549) was > 128 µM, the IC50 (B16-F10) was > 128 µM and the IC50 (MCF7) was 42.7 µM. The IC50 (PC-3 [1]) was > 128 µM.
In the case of CCCCCCCCCCCCNC[C@@H]1OC[C@H](N)[C@H]1O, the IC50 (A549) is reported as 41.1 µM, the IC50 (B16-F10) is reported as 58.1 µM and the IC50 (MCF7) is reported as 12.6 µM. For the same compound, the IC50 (PC-3 [1]) was 2.38 µM.
With CCCCCCCCCNC[C@@H]1OC[C@H](N)[C@H]1O the IC50 (A549) was > 128 µM, the IC50 (B16-F10) was > 128 µM and the IC50 (MCF7) was 60.3 µM. It also gave an IC50 (PC-3 [1]) of 7.65 µM.
CCCCCCCCCCCCNC[C@@H]1OC[C@H](N)[C@@H]1O was tested, and the Activity (PC-3 [2]) was “Dose-dependent effect”, the Activity (PC-3 [3]) was 0.3% and the viability at 3 µM (PC-3 [4]) was 80.8%. The Activity (PC-3 [5]) was 0.2%, the viability at 4 µM (PC-3 [6]) was 8.5% and the Activity (PC-3 [7]) was 0.6%. The Activity (PC-3 [8]) was 2.3%, the Activity (PC-3 [9]) was “Tde” and the Activity (PC-3 [10]) was 3%. It also gave an Activity (PC-3 [11]) of 2.6%, an Activity (PC-3 [12]) of 81.9% and an IC50 (A549) of 5.87 µM. It also gave an Activity (PC-3 [13]) of 69.1%, an Activity (PC-3 [14]) of 56% and an Activity (PC-3 [15]) of 8%. For the same compound, the Activity (PC-3 [16]) was 9.3%, the Activity (PC-3 [17]) was 9.6% and the Activity (PC-3 [18]) was “Dose-dependent effect”. For the same compound, the Activity (PC-3 [19]) was 15.7%, the Activity (PC-3 [20]) was 93% and the IC50 (B16-F10) was 10.7 µM. For the same compound, the IC50 (MCF7) was 1.8 µM, the Activity (PC-3 [21]) was “Active” and the Activity (PC-3 [22]) was 0.2%. The Activity (PC-3 [23]) was “Active”, the viability at 1 µM (PC-3 [24]) was 89.2% and the IC50 (PC-3 [1]) was 0.85 µM. The Activity (PC-3 [25]) was 88.2%, the Activity (PC-3 [26]) was 78.6% and the viability at 2 µM (PC-3 [27]) was 87.7%.
CCCCCCCNC[C@@H]1OC[C@H](N)[C@H]1O was tested, and the IC50 (A549) was > 128 µM, the IC50 (B16-F10) was > 128 µM and the IC50 (MCF7) was > 128 µM. The IC50 (PC-3 [1]) was > 128 µM.
CCCCCCCCCCCNC[C@@H]1OC[C@H](N)[C@H]1O was tested, and the IC50 (A549) was 9.65 µM, the IC50 (B16-F10) was 88.8 µM and the IC50 (MCF7) was 13.1 µM. The IC50 (PC-3 [1]) was 10 µM.
In the case of CCCCCCCCCNC[C@@H]1OC[C@H](N)[C@@H]1O, the IC50 (A549) is reported as 22.1 µM, the IC50 (B16-F10) is reported as 55.2 µM and the IC50 (MCF7) is reported as 12.5 µM. The IC50 (PC-3 [1]) was 2.03 µM.
In the case of CCCCCCCCCCNC[C@@H]1OC[C@H](N)[C@@H]1O, the IC50 (A549) is reported as 47.8 µM, the IC50 (B16-F10) is reported as 29.6 µM and the IC50 (MCF7) is reported as 34.2 µM. It also gave an IC50 (PC-3 [1]) of 11.9 µM.
For CCCCCCCCNC[C@@H]1OC[C@H](N)[C@H]1O, the IC50 (A549) was 71.8 µM, the IC50 (B16-F10) was > 128 µM and the IC50 (MCF7) was > 128 µM. The IC50 (PC-3 [1]) was 13 µM.
O=c1[nH]cc(F)c(=O)[nH]1 [FLUOROURACIL] was tested, and the IC50 (A549) was 0.43 µM, the IC50 (B16-F10) was 6.29 µM and the IC50 (MCF7) was 6.11 µM. For the same compound, the IC50 (PC-3 [1]) was 0.53 µM.
Compound CCCCCCCCCCCNC[C@@H]1OC[C@H](N)[C@@H]1O has an IC50 (A549) of 11.1 µM, an IC50 (B16-F10) of 19.3 µM and an IC50 (MCF7) of 6.77 µM. The IC50 (PC-3 [1]) was 3.33 µM.
In the case of CCCCCCCCCCCCCC[C@@H]1OC[C@H](N)[C@@H]1O [PACHASTRISSAMINE], the IC50 (A549) is reported as 1.87 µM, the IC50 (B16-F10) is reported as 0.5 µM and the IC50 (MCF7) is reported as 2.33 µM. For the same compound, the IC50 (PC-3 [1]) was 0.7 µM.
With CCCCCCCCCCCCCCNC[C@@H]1OC[C@H](N)[C@@H]1O the IC50 (A549) was 2.85 µM, the IC50 (B16-F10) was 14.3 µM and the IC50 (MCF7) was 0.72 µM. The IC50 (PC-3 [1]) was 1.2 µM.
Work on CCCCCCCCCCCCCCNC[C@@H]1OC[C@H](N)[C@H]1O yielded an IC50 (A549) of 19.9 µM, an IC50 (B16-F10) of 64.2 µM and an IC50 (MCF7) of 8.83 µM. For the same compound, the IC50 (PC-3 [1]) was 1.99 µM.
In the case of CCCCCCCNC[C@@H]1OC[C@H](N)[C@@H]1O, the IC50 (A549) is reported as > 128 µM, the IC50 (B16-F10) is reported as > 128 µM and the IC50 (MCF7) is reported as > 128 µM. The IC50 (PC-3 [1]) was 22.4 µM.
